Screening results as filed in PubChem BioAssay.
M1 antagonist: antagonists of rat M1 muscarinic receptor; Muscarinic acetylcholine receptor M1 (Rattus norvegicus), P08482; CHO-M1 cells, Fluo-4 calcium, ACh EC80 antagonist mode; active compounds read low; B-score at 10 µM; 64,000 compounds, 3.4% hits;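 active = calcium fluorescence response, raw or row-and-column corrected B-score, differing from the plate sample mean either way at a set confidence level, mostly lower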
M1 ag: M1 muscarinic receptor agonists, primary screen, CHO-M1 cells, Fluo-4 calcium, agonist mode; Fluo-4 calcium fluorescence; active compounds read high; 64,000 compounds, 3% hits; B-score at 10 µM; AID 626, 2007;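 active = fluorescence rise, raw or as B-score row- and column-corrected plate score, outside the 99.7% band of its plate's samples, either direction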
BAP1 block: inhibitors of BAP1 deubiquitinase, primary screen, biochemical, Ub-AMC fluorescence, kinetic; Ubiquitin carboxyl-terminal hydrolase BAP1 (Homo sapiens), Q92560; recombinant BAP1, Ub-AMC hydrolysis fluorescence kinetic; active compounds read low; calls only at 20 µM; 72,000 compounds, 0.48% hits;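 active = activity remaining at or below 50% of control, provided the compound also passes the data quality filters; inactive = the rest, including low values that fail the filters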
Target sequence (Q92560 whole entry, looked up): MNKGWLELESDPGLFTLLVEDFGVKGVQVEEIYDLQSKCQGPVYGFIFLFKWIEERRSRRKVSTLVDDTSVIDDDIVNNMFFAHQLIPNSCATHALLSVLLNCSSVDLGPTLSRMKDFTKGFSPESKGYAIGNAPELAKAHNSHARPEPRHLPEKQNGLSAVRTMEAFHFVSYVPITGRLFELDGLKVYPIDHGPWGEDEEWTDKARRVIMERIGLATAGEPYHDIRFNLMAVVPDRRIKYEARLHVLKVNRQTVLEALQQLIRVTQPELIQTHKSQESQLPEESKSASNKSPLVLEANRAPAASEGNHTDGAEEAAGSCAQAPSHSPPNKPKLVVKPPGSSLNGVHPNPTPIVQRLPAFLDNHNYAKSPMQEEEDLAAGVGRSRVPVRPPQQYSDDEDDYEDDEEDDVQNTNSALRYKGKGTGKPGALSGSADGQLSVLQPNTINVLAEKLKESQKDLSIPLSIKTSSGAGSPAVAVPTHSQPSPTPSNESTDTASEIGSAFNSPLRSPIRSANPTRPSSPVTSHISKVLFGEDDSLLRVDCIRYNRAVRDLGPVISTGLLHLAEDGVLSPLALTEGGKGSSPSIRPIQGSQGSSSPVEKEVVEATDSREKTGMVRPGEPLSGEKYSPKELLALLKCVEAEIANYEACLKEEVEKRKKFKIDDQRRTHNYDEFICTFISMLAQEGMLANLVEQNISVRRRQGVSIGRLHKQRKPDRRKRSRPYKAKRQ
HEK293 NFkB inh: inhibitors of PMA/ionomycin-induced NF-kB reporter, primary screen, antigen receptor NF-kB inhibitor project, cell-based, HEK-293 luciferase reporter, luminescence; AID 465, 2006; HEK-293 NF-kB luciferase reporter; inhibition, % at 3 µM; 62,000 compounds, 0.21% hits;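 active = inhibition above the mean of all tested compounds plus 3 SD, cut at about 40% in these data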
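Reagent: PMA plus ionomycin mix as NF-kB-activating stimulus. Assay system: NF-kB luciferase reporter HEK-293 cells. Technique: luminescence from luciferase substrate reagent. Incubation: 1 h compound pre-incubation, 16 h PMA/ionomycin at 37 °C. Benchmarks: DMSO only as uninhibited control, 10 µM reference inhibitor as full inhibition. Repeats: tested once.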
Her2 expr inh: inhibitors of Her2 protein expression, primary screen, SKBR-3 cells, AlphaScreen, 66K library | Receptor tyrosine-protein kinase erbB-2 (Homo sapiens), P04626 | SKBR-3 HER2 protein level, 18-24 h; active compounds read low | HER2 level % of control, % at 10 µM | 65,000 compounds, 0.69% hits | AID 645, 2007;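 active = HER2 level under 5% of the carrier-only control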;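 also: lower value means stronger loss of Her2 protein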
JNK3 inh: JNK3 kinase activity inhibitors, primary screen, biochemical, human, purified enzyme; Mitogen-activated protein kinase 10 (Homo sapiens), P53779; HTS; inhibition, % at 8 µM; 60,000 compounds, 0.61% hits; in the data active = inhibition above about 17%
M1 antag confirm: rat M1 muscarinic receptor antagonists, confirmation, CHO cells, Fluo-4 calcium, duplicate; shares compounds with M1 antagonist; 1,700 compounds, 43% hits; calcium response (max-min fluorescence) at 10 µM; ACh EC80 antagonism; active compounds read low; AID 677, 2007;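 active = calcium response below the same-plate mean of wells given acetylcholine alone at its 80%-effect dose, minus 3 SD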
mGluR4 antag: human mGluR4 response to M1 antagonist hits, M1 allosteric modulator project, cell-based, antagonist mode, secondary assay 1. shares compounds with M1 antagonist. CHO-mGluR4 calcium flux, Fluo-4 fluorescence, glutamate EC80; active compounds read low. fluorescence response (max-min) at 10 µM. 1,700 compounds, 0.9% hits;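 active = fluorescence response below the plate's average for near-maximal glutamate wells, less 3 SD of those wells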;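 also: raw unnormalized fluorescence span taken in the window right after glutamate addition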
Hits are given with their value; i = inactive; nt = no result shown. Shown are actives, neighbours in structure and some others; about 6.6% of the full set was active somewhere.

SMILES	M1 antagonist	M1 ag	BAP1 block	HEK293 NFkB inh	Her2 expr inh	JNK3 inh	M1 antag confirm	mGluR4 antag
CC1CN=C(Nc2ccccc2)S1 (stereo unspecified)	i	i	i	i	i	i	nt	nt
O=C(COc1ccc2ccccc2c1)N1CCN(C2CCN(Cc3ccccc3)CC2)CC1	-2.4	i	i	nt	i	i	i	i
O=C(COc1ccc(S(=O)(=O)N2CCCCC2)cc1)N1CCN(Cc2ccccc2)CC1	i	i	i	i	i	i	nt	nt
CC1CN=C(Nc2ccc(N(C)C)cc2)S1 (stereo unspecified)	-2.1	i	i	nt	i	i	i	i
COc1ccc(-n2nnnc2C2(N3CCOCC3)CCCCC2)cc1	nt	nt	i	nt	nt	nt	nt	nt
Cc1ccc(-n2c(C=Cc3cccnc3)nc3ccccc3c2=O)cc1	nt	nt	i	nt	nt	nt	nt	nt
CCCCCCOc1ccc(CN2CCN(C)CC2)cc1	-3.3	i	i	i	i	i	502	i
NC1=C(C(=O)OCc2ccccc2)C2(C(=O)Nc3ccc(Br)cc32)C2=C(CCCC2=O)O1 (stereo unspecified)	nt	nt	i	nt	nt	nt	nt	nt
CC1CCC(NCCc2ccc3c(c2)OCO3)CC1 (stereo unspecified)	-5.2	i	i	i	i	i	199	i
Cc1c(N=Cc2c(O)n(Cc3ccco3)c(=O)[nH]c2=O)c(=O)n(-c2ccccc2)n1C	i	i	i	nt	i	i	nt	nt
CCCCn1c(O)c(C=Nc2c(C)n(C)n(-c3ccccc3)c2=O)c(=O)[nH]c1=O	-2.5	i	i	i	i	i	i	i
C[N+]1(C)[C@@H]2CC[C@H]1CC(OC(=O)C(CO)c1ccccc1)C2 (stereo partly specified)	-17	i	i	nt	i	i	12	i
CCCCCCN=C(C)c1c(O)n(CCCC)c(=O)[nH]c1=O	i	i	i	i	i	i	nt	nt
CCCC12CN3CCN(CC(C3)C1O)C2 (stereo unspecified)	nt	nt	i	nt	nt	nt	nt	nt
CN1CCN(CCC(C#N)(c2ccccc2)c2ccccc2)CC1	-17	i	nt	i	i	nt	16	i
CCOC(=O)C1=C(C)N(C)C2(C)CC1c1ccccc1O2 (stereo unspecified)	-2.4	i	i	i	i	i	i	i
COc1ccc(CN2CCCCC2c2cccnc2)cc1C (stereo unspecified)	-5.4	i	i	i	i	i	482	i
COC(=O)c1ccc(CN2CCN(Cc3ccccc3)CC2)cc1	-3.1	i	i	i	i	i	428	i
Cc1ccc(NC(=O)CCC(=O)Nc2ccc(Cl)cc2C(=O)c2ccccc2)cc1	nt	nt	i	nt	nt	nt	nt	nt
CN(CC1COc2ccccc2O1)c1nc(-c2cccnc2)nc2ccccc12 (stereo unspecified)	-3.9	i	nt	i	i	i	i	i
Clc1ccc(C(Cl)(Cl)Cl)c(Cl)n1	nt	nt	i	nt	nt	nt	nt	nt
CCOC(=O)C1CCN(C(C)C(=O)c2c(C)[nH]c3cc(C)ccc23)CC1 (stereo unspecified)	-4.3	i	i	i	i	i	445	i
CCCCn1c(O)c(C(C)=Nc2c(C)n(C)n(-c3ccccc3)c2=O)c(=O)[nH]c1=O	-8.4	i	i	i	i	i	326	i
COc1cccc(CN2CCCCC2c2cccnc2)c1 (stereo unspecified)	i	i	i	i	i	i	nt	nt
CN1C2CCC1CC(OC(=O)c1ccc(Cl)cc1)C2 (stereo unspecified)	-19	i	i	i	i	i	61	i
CN1C(=O)N(C)C(=O)C(CCc2ccncc2)(Cc2ccc3c(c2)OCO3)C1=O	i	i	i	i	i	i	nt	nt
O=C1NC(=O)C(CCc2ccncc2)(C2CCCCC2)C(=O)N1	-4.6	i	i	i	i	i	550	i
